From ChEMBL document CHEMBL3414451, “Discovery of a series of efficient, centrally efficacious BACE1 inhibitors through structure-based drug design” (J Med Chem, 2015) come the findings set out here.

Data set [1] can be described thus: Ratio of drug level in brain to plasma in CD1 mouse at 10 mg/kg, sc after 60 mins. The data set is classed as ADME, organism-based. Also noted: dose 10 mg/kg, route subcutaneous. The following applies: brain and plasma, read-out: BPR. In outline: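 Plasma and brain exposures were measured in mice 60 min after 10 mg/kg subcutaneous dosing.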
Data set [2] is described as follows: Ratio of free drug level in brain to plasma in CD1 mouse at 10 mg/kg, sc. It is filed as ADME, organism-based. Also noted: dose 10 mg/kg, route subcutaneous. The following applies: brain and plasma. In outline: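 Male CD-1 mice, 10 mg/kg sc in 5% DMSO/95% (0.5% methylcellulose). Plasma, brain and CSF were collected at 1, 4 and 7 h and analyzed by LC-MS/MS. Free fractions came from equilibrium dialysis.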

Data set [3] can be described thus: Ratio of free drug level in brain to plasma in dog. The data set is classed as ADME, Canis lupus familiaris. As to conditions: brain and plasma.

As to `NC1=N[C@@]2(c3ccc(F)cc3F)CO[C@@H](C(F)F)C[C@H]2CS1`, the Kp at 1 h in data set [1] came out at 3.51. Moreover, in data set [2], the Kp uu amounted to 1.2.
For `NC1=N[C@@]2(c3ccc(F)cc3F)CO[C@@H](CF)C[C@H]2CS1`, the Kp at 1 h in data set [1] is 9.2. Moreover, the figures for the Kp uu in data set [3] and in data set [2] were 0.78 and 1.42, respectively.
With `C[C@H]1C[C@H]2CSC(N)=N[C@@]2(c2ccc(F)cc2F)CO1`, in data set [1], the Kp at 1 h was 3.9. In addition, the Kp uu in data set [2] was found to be 0.92.
